Results gathered from unrelated publications.
Lines come from different studies, so protocols differ.
Target: TGF-beta receptor type-1 (TGFBR1, Homo sapiens, UniProt P36897)
Residues used in one study (P36897 1-503): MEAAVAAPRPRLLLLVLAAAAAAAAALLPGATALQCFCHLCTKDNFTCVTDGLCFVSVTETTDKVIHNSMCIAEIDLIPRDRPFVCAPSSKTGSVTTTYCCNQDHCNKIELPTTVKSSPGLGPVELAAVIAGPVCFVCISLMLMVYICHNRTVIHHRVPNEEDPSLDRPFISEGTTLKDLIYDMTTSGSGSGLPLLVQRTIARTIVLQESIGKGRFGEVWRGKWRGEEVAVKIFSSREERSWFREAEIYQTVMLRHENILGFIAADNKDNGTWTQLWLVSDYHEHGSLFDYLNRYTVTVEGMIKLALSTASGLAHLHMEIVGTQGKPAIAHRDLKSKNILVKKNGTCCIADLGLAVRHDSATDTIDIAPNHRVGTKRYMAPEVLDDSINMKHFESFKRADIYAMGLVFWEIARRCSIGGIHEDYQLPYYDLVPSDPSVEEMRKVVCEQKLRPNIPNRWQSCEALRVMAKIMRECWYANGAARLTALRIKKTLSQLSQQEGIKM

| Structure (SMILES) | read-out | action | technique | concentration | quantity | result |
| --- | --- | --- | --- | --- | --- | --- |
| CCOC(=O)c1cc2cc(-c3cc(C(=O)NCc4ccc(C(=O)O)cc4)nn3C)ccc2[nH]1 | cell-free assay | – | competition with immobilised ligand | 0.1 µM | remaining binding | 100% |
| Fc1ccc(-c2c(-c3ccncc3)ncn2-c2ccc3ccccc3c2)cc1 | cell-free assay | – | TR-FRET | 1 µM | inhibition | 21% |
| Cc1cnc(NC2CCOCC2)nc1-n1cnc(C(=O)NC(CN)c2cc(F)cc(Cl)c2)c1 (stereo not shown) | enzyme activity | inhibitor | radiometric | 1 µM | remaining activity | 98% |
| O=C(O)c1cc(-c2ccc(C3CCNCC3)cc2)c2ccc(-c3ccc(C(F)(F)F)cc3)cc2c1 | cell-free assay | – | competition with immobilised ligand | 1 µM | remaining binding | 81% |
| Cc1ccc(NC(=O)c2ccc(C)c(C(F)(F)F)c2)cc1C#Cc1nn(C2CCC(O)CC2)c2ncnc(N)c12 (stereo not shown) | cell-free assay | – | – | 10 µM | remaining signal | 105% |
| CN1CC(Oc2cnc(C#N)cc2-c2ccn3nc(NC(=O)C4CC4)cc3c2)C1 | enzyme activity | inhibitor | – | 1 µM | inhibition | -9% |
| Cc1sc(C(=O)NC2COC2)cc1-n1cc(NC(=O)Nc2c(F)cccc2Cl)cn1 | enzyme activity | inhibitor | – | 10 µM | remaining activity | 104% |
| O=C1Nc2ccc(Cl)cc2C1=Cc1cc(Cl)c(O)c(Cl)c1 | cell-free assay | – | – | 0.5 µM | remaining signal | 102% |
| CC(C)(O)[C@H]1CC[C@H](Nc2ccc3ncc(-c4cccc(C(F)(F)F)c4)n3n2)CC1 | enzyme activity | inhibitor | – | 1 µM | remaining activity | 108% |
| C[C@H](c1cccc(C#N)c1)n1cc(Cl)cc(C(N)=O)c1=N | cell-free assay | – | competition with immobilised ligand | 1 µM | remaining binding | 100% |
| COc1cccc(F)c1Cn1cnc(-c2ccc(F)cc2)c1-c1ccncc1 | cell-free assay | – | TR-FRET | 1 µM | inhibition | 20% |
| CS(=O)(=O)Nc1cccc(-c2csc(NC(=O)CSc3nc4nccnc4c(=O)n3CCc3ccccc3)n2)c1 | enzyme activity | inhibitor | – | 10 µM | inhibition | 5% |
| Cc1ccc(Nc2nccc(N(C)c3ccc4c(C)n(C)nc4c3)n2)cc1S(N)(=O)=O | cell-free assay | – | – | 0.5 µM | remaining signal | 103% |
| Fc1ccc(-c2c(-c3ccncc3)ncn2-c2ccc(-c3ccccc3)cc2)cc1 | cell-free assay | – | TR-FRET | 1 µM | inhibition | 21% |
| NS(=O)(=O)c1cc(NC(=O)Cc2ccccc2)ccc1Oc1cccc(Cl)c1 | cell-free assay | – | competition with immobilised ligand | 1 µM | remaining binding | 100% |
| CC(C)(C)c1nc(-c2cccc(NS(=O)(=O)c3c(F)cccc3F)c2F)c(-c2ccnc(N)n2)s1 | enzyme activity | inhibitor | radiometric | 1 µM | remaining activity | 22% |
| COc1cc2ncnc(Nc3ccc(F)c(Cl)c3)c2cc1OCCCN1CCOCC1 | cell-free assay | – | – | 0.5 µM | remaining signal | 99.6% |
| O=C(NS(=O)(=O)c1ccc(NCC2CCOCC2)c([N+](=O)[O-])c1)c1ccc(N2CCN(Cc3ccc(C(F)(F)F)cc3-c3ccc(Cl)cc3)CC2)cc1Oc1cnc2[nH]ccc2c1 | cell-free assay | – | competition with immobilised ligand | 1 µM | remaining binding | 93% |
| COc1cc(-c2cc(-c3ccc(N4CCNCC4)cc3)cnc2C)cc(OC)c1OC | enzyme activity | inhibitor | – | 0.1 µM | inhibition | 3% |
| C[S+]([O-])c1ccc(-c2nc(-c3ccncc3)c(-c3ccc(F)cc3)[nH]2)cc1 (stereo not shown) | cell-free assay | – | – | 0.5 µM | remaining signal | 101% |
| CCCCN(CCCC)C(=O)CN1C[C@H](c2cc(OC)c3c(c2)OCO3)[C@@H](C(=O)O)[C@@H]1CC(C)(C)CCC | cell-free assay | – | competition with immobilised ligand | 1 µM | remaining binding | 98.6% |
| COc1cccc(F)c1Cn1cnc(-c2ccncc2)c1-c1ccc(F)cc1 | cell-free assay | – | TR-FRET | 1 µM | inhibition | 19% |
| NS(=O)(=O)c1cc(NC(=O)C2(c3ccccc3Cl)CC2)ccc1Oc1cccc(Cl)c1 | cell-free assay | – | competition with immobilised ligand | 1 µM | remaining binding | 82% |
| COc1cc(Nc2cnc(C#N)c(O[C@H](C)CN(C)C)n2)ncc1-c1cnn(C)c1 | enzyme activity | inhibitor | radiometric | 1 µM | remaining activity | 122% |
| COc1cc(Cl)c(C(=O)N[C@@H](CN[C@H]2CC[C@@H](N)CC2)Cc2ccc(C#N)cc2)cc1-c1ccc(CN[C@H](C)c2ccc(C)cc2)o1 | enzyme activity | inhibitor | – | 1 µM | remaining activity | 103% |
| CSc1cccnc1N1CCN(Cc2nc3ccccc3[nH]2)CC1 | cell-free assay | – | competition with immobilised ligand | 1 µM | remaining binding | 100% |
| c1ccc(-c2[nH]ncc2-c2ccnc3ccccc23)nc1 | cell-free assay | – | – | 0.5 µM | remaining signal | 41.6% |
| Fc1ccc(-c2ncn(-c3ccccc3)c2-c2ccncc2)cc1 | cell-free assay | – | TR-FRET | 1 µM | inhibition | 31% |
